Laboratory results as given in ChEMBL document CHEMBL4270594, “Design, synthesis and pharmacological evaluation of new 3-(1H-benzimidazol-2-yl)quinolin-2(1H)-one derivatives as potential antitumor agents” (Eur J Med Chem, 2018).
The source made the active and inactive calls. The calls are words filed in the database; no cut-off is given here.

Columns and labels:
BEL-7404 tumor cell line [1] = assay: Antitumor activity against human Bel7404 cells xenografted in Balb/c nude mouse assessed as tumor growth inhibition at 50 mg/kg, ip bid for 20 days measured on day 21 post last dose relative to control; type: functional; details: BEL-7404, ip, read-out: TGI
Mus musculus [2] = assay: Upregulation of Bax protein expression in tumor tissues of Balb/c nude mouse xenografted with human Bel7404 cells at 25 to 50 mg/kg, ip bid for 20 days measured on day 21 by Western blot analysis; type: functional, organism-based
BEL-7404 tumor cell line [3] = assay: Cell cycle arrest in human Bel7404 cells assessed as accumulation at G1-phase at 9 uM after 48 hrs by propidium iodide staining based flow cytometry (reference value: 59.16%); type: functional
BEL-7404 tumor cell line [4] = assay: Cell cycle arrest in human Bel7404 cells assessed as accumulation at G2-phase at 9 uM after 48 hrs by propidium iodide staining based flow cytometry (reference value: 18.84%); type: functional
Mus musculus [5] = assay: Downregulation of PARP protein expression in tumor tissues of Balb/c nude mouse xenografted with human Bel7404 cells at 25 to 50 mg/kg, ip bid for 20 days measured on day 21 by Western blot analysis; type: functional, organism-based
Mus musculus [6] = assay: Effect on caspase-3 protein expression in tumor tissues of Balb/c nude mouse xenografted with human Bel7404 cells at 25 to 50 mg/kg, ip bid for 20 days measured on day 21 by Western blot analysis; type: functional, organism-based
Mus musculus [7] = assay: Downregulation of caspase-9 protein expression in tumor tissues of Balb/c nude mouse xenografted with human Bel7404 cells at 25 to 50 mg/kg, ip bid for 20 days measured on day 21 by Western blot analysis; type: functional, organism-based
BEL-7404 tumor cell line [8] = assay: Antitumor activity against human Bel7404 cells xenografted in Balb/c nude mouse assessed as relative tumor volume increment rate at 25 mg/kg, ip bid for 20 days measured on day 21 post last dose relative to control; type: functional
BEL-7404 tumor cell line [9] = assay: Antitumor activity against human Bel7404 cells xenografted in Balb/c nude mouse assessed as induction of necrosis at 25 to 50 mg/kg, ip for 20 days measured on day 21 post last dose by hematoxylin and eosin staining based microscopic method; type: functional, organism-based
BEL-7404 tumor cell line [10] = assay: Cell cycle arrest in human Bel7404 cells assessed as accumulation at S-phase at 9 uM after 48 hrs by propidium iodide staining based flow cytometry (reference value: 22%); type: functional
HepG2 [11] = assay: Cell cycle arrest in human HepG2 cells assessed as accumulation at G1-phase at 10 uM after 48 hrs by propidium iodide staining based flow cytometry (reference value: 50.47%); type: functional
HepG2 [12] = assay: Induction of apoptosis in human HepG2 cells assessed as live cells at 8 uM after 24 hrs by Annexin V-FITC/ propidium iodide staining based flow cytometry (reference value: 91.31%); type: functional
HepG2 [13] = assay: Cell cycle arrest in human HepG2 cells assessed as accumulation at G2-phase at 8 uM after 48 hrs by propidium iodide staining based flow cytometry (reference value: 19.04%); type: functional
HepG2 [14] = assay: Induction of apoptosis in human HepG2 cells assessed as early apoptotic cells at 10 uM after 24 hrs by Annexin V-FITC/ propidium iodide staining based flow cytometry (reference value: 6.5%); type: functional
HepG2 [15] = assay: Upregulation of p53 protein expression in human HepG2 cells at 6 to 10 uM after 12 hrs by Western blot analysis; type: functional, cell-based
Procedure, shortened: (§1)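 HepG2 cell lysates after compound treatment analyzed by western blot for the target protein, compared with untreated negative control.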

HepG2 [16] = assay: Induction of mitochondrial cytochrome-c release in to cytotol in human HepG2 cells at 6 to 10 uM after 12 hrs by Western blot analysis; type: functional, cell-based
HepG2 [17] = assay: Cell cycle arrest in human HepG2 cells assessed as accumulation at S-phase at 10 uM after 48 hrs by propidium iodide staining based flow cytometry (reference value: 30.49%); type: functional
HepG2 [18] = assay: Cell cycle arrest in human HepG2 cells assessed as accumulation at S-phase at 8 uM after 48 hrs by propidium iodide staining based flow cytometry (reference value: 30.49%); type: functional
HepG2 [19] = assay: Upregulation of p53 protein expression in human HepG2 cells at 8 uM after 12 hrs by Western blot analysis; type: functional, cell-based
HepG2 [20] = assay: Induction of apoptosis in human HepG2 cells assessed as late apoptotic cells at 10 uM after 24 hrs by Annexin V-FITC/ propidium iodide staining based flow cytometry (reference value: 1.91%); type: functional
HepG2 [21] = assay: Upregulation of Bax protein expression in human HepG2 cells at 6 to 10 uM after 12 hrs by Western blot analysis; type: functional, cell-based; procedure, shortened: as §1
HepG2 [22] = assay: Induction of apoptosis in human HepG2 cells assessed as pycnosis at 6 to 10 uM after 12 hrs by acridine orange/ethidium bromide staining based fluorescence microscopic method; type: functional, cell-based
Procedure, shortened: (§2)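 HepG2 cells stained with acridine orange/ethidium bromide and examined by fluorescence microscopy; nuclei scored as yellow/green or orange, with pycnosis, membrane blebbing and cell budding taken as apoptotic morphology.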

HepG2 [23] = assay: Upregulation of p27 protein expression in human HepG2 cells at 6 to 10 uM after 12 hrs by Western blot analysis; type: functional, cell-based; procedure, shortened: as §1
Mus musculus [24] = assay: Upregulation of Bax protein expression in tumor tissues of Balb/c nude mouse xenografted with human NCI-H460 cells at 25 to 50 mg/kg, ip bid for 13 days measured on day 14 by Western blot analysis; type: functional, organism-based
Procedure, shortened: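 Tumors from NCI-H460 xenografted BALB/c nude mice (25 or 50 mg/kg, vehicle 5% DMSO in saline) collected at day 14; protein levels in tumor tissue determined by western blot versus vehicle control.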

Mus musculus [25] = assay: Upregulation of APAF-1 protein expression in tumor tissues of Balb/c nude mouse xenografted with human NCI-H460 cells at 25 to 50 mg/kg, ip bid for 13 days measured on day 14 by Western blot analysis; type: functional, organism-based
HepG2 [26] = assay: Induction of apoptosis in human HepG2 cells assessed as early apoptotic cells at 8 uM after 24 hrs by Annexin V-FITC/ propidium iodide staining based flow cytometry (reference value: 6.5%); type: functional
HepG2 [27] = assay: Cell cycle arrest in human HepG2 cells assessed as accumulation at G2-phase at 6 uM after 48 hrs by propidium iodide staining based flow cytometry (reference value: 19.04%); type: functional
HepG2 [28] = assay: Cell cycle arrest in human HepG2 cells assessed as accumulation at G1-phase at 8 uM after 48 hrs by propidium iodide staining based flow cytometry (reference value: 50.47%); type: functional
HepG2 [29] = assay: Induction of apoptosis in human HepG2 cells assessed as membrane blebbing at 6 to 10 uM after 12 hrs by acridine orange/ethidium bromide staining based fluorescence microscopic method; type: functional, cell-based; procedure, shortened: as §2
HepG2 [30] = assay: Cell cycle arrest in human HepG2 cells assessed as accumulation at S-phase at 6 uM after 48 hrs by propidium iodide staining based flow cytometry (reference value: 30.49%); type: functional
HepG2 [31] = assay: Induction of apoptosis in human HepG2 cells after 24 hrs by Annexin V-FITC/ propidium iodide staining based flow cytometry; type: functional, cell-based
HepG2 [32] = assay: Induction of apoptosis in human HepG2 cells assessed as live cells at 6 uM after 24 hrs by Annexin V-FITC/ propidium iodide staining based flow cytometry (reference value: 91.31%); type: functional
HepG2 [33] = assay: Induction of apoptosis in human HepG2 cells assessed as early apoptotic cells at 6 uM after 24 hrs by Annexin V-FITC/ propidium iodide staining based flow cytometry (reference value: 6.5%); type: functional

O=c1[nH]c2cc3c(cc2cc1-c1nc2cc(Cl)ccc2[nH]1)OCO3
inhibition in vivo at 50 mg/kg (BEL-7404 tumor cell line [1]): 44.9%
Activity (Mus musculus [2]): inactive
Activity (BEL-7404 tumor cell line [3]): 45.76%
Activity (BEL-7404 tumor cell line [4]): 30.58%
Activity (Mus musculus [5]): Active
Activity (Mus musculus [6]): inactive
Activity (Mus musculus [7]): Active
T/C (BEL-7404 tumor cell line [8]): 51.5%
Activity (BEL-7404 tumor cell line [9]): Active
Activity (BEL-7404 tumor cell line [10]): 23.66%

O=c1[nH]c2ccccc2cc1-c1nc2cc(Cl)ccc2[nH]1
Activity (HepG2 [11]): 23.66%
Activity (HepG2 [12]): 53.37%
Activity (HepG2 [13]): 39.71%
Activity (HepG2 [14]): 45.57%
Activity (HepG2 [15]): Active
Activity (HepG2 [16]): Active
Activity (HepG2 [17]): 27.24%
Activity (HepG2 [18]): 29.19%
Activity (HepG2 [19]): Active
Activity (HepG2 [20]): 16.68%
Activity (HepG2 [21]): Active
Activity (HepG2 [22]): Active
Activity (HepG2 [23]): Active
Activity (Mus musculus [24]): Active
Activity (Mus musculus [25]): Active
Activity (HepG2 [26]): 35.9%
Activity (HepG2 [27]): 39%
Activity (HepG2 [28]): 31.1%
Activity (HepG2 [29]): Active
Activity (HepG2 [30]): 29.48%
Activity (HepG2 [31]): Dose-dependent effect
Activity (HepG2 [32]): 68.62%
Activity (HepG2 [33]): 20.22%
